One block for each compound: values may come before it. The source made the active and inactive calls. The rule behind the calls is not given here.
Legend:
[1] = Antiarrhythmic activity in hiPSC-CMs assessed as dose for induction of early after depolarizations; details: human, ipsc-cm
[2] = species: Homo sapiens; assay: Selectivity index, ratio of IC50 for potassium channel (unknown origin) expressed in HEK cells assessed as reduction in potassium current to IC50 for sodium channel (unknown origin) expressed in HEK cells assessed as reduction in late inward sodium current; format: cell-based
[3] = Antiarrhythmic activity in patient-derived hiPSC-CMs carrying LQT3 mutation assessed as fold shortening of action potential duration relative to control; format: functional, Homo sapiens, iPSC-CM
[4] = Antiarrhythmic activity in hiPSC-CMs assessed as cessation dose of cell beating; details: human, ipsc-cm
[5] = Antiarrhythmic activity in patient-derived hiPSC-CMs carrying LQT3 mutation assessed as cessation dose for cell beating; format: functional, Homo sapiens, iPSC-CM
[6] = Antiarrhythmic activity in hiPSC-CMs assessed as fold prolongation of action potential relative to control; details: human, ipsc-cm
[7] = Inhibition of sodium channel (unknown origin) expressed in HEK cells assessed as reduction in peak sodium current by automated patch clamp method; format: cell-based; details: Homo sapiens, HEK293
[8] = Antiarrhythmic activity in patient-derived hiPSC-CMs carrying LQT3 mutation assessed as shortening of action potential duration; format: functional, Homo sapiens; details: ipsc-cm; read-out: EC50
[9] = Inhibition of potassium channel (unknown origin) expressed in CHO cells assessed as reduction in potassium current by automated patch clamp method; format: cell-based
[10] = Antiarrhythmic activity in patient-derived hiPSC-CMs carrying LQT3 mutation assessed as shortening dose of action potential; format: functional, Homo sapiens, iPSC-CM
[11] = Inhibition of sodium channel (unknown origin) expressed in HEK cells assessed as reduction in late inward sodium current by automated patch clamp method; format: cell-based; details: Homo sapiens, HEK293
[12] = AUC in Sprague-Dawley rat at 5 mg/kg, iv measured upto 25 hrs by LCMS analysis; format: ADME, organism-based; parameters: route intravenous, dose 5 mg/kg, time <=25; details: in vivo
[13] = Toxicity in ip dosed BALB/c mouse assessed as lethal dose; format: organism-based; details: in vivo
[14] = Half life in Sprague-Dawley rat at 25 mg/kg, po measured upto 25 hrs by LCMS analysis; format: ADME, organism-based; details: in vivo
[15] = Oral bioavailability in Sprague-Dawley rat at 25 mg/kg measured upto 25 hrs by LCMS analysis; format: ADME, organism-based; details: in vivo
[16] = Toxicity in BALB/c mouse assessed as lethargy at 100 mg/kg, ip monitored for 30 mins; format: organism-based; details: in vivo, 0.5 h
[17] = Toxicity in BALB/c mouse assessed as central nervous system effects at 100 mg/kg, ip; format: organism-based; details: in vivo
[18] = Tmax in Sprague-Dawley rat at 25 mg/kg, po measured upto 25 hrs by LCMS analysis; format: ADME, organism-based; details: in vivo
[19] = Cmax in Sprague-Dawley rat at 5 mg/kg, iv measured upto 25 hrs by LCMS analysis; format: ADME, organism-based; parameters: route intravenous, dose 5 mg/kg, time <=25; details: in vivo
[20] = Tmax in Sprague-Dawley rat at 5 mg/kg, iv measured upto 25 hrs by LCMS analysis; format: ADME, organism-based; details: in vivo
[21] = Metabolic stability in human liver microsomes assessed as compound remaining at 50 uM after 1 hr by HPLC method; format: ADME, Microsome; details: read-out: Stabilty
Procedure, shortened: (§1)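 Human liver microsomes (0.4–0.5 mg protein) or S-9 (1 mg) with 50 μM compound in 50 mM potassium phosphate pH 7.4 plus NADPH-generating system, 37 °C shaking for 0, 7, 15, 30, 60 min; stopped with cold acetonitrile; HPLC C18, isocratic water/acetonitrile with 0.05% TFA, UV 275.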

[22] = Metabolic stability in human liver S9 fraction assessed as compound remaining at 50 uM after 1 hr by HPLC method; format: ADME, subcellular; details: read-out: Stabilty; procedure, shortened: as §1
[23] = Half life in Sprague-Dawley rat at 5 mg/kg, iv measured upto 25 hrs by LCMS analysis; format: ADME, organism-based; details: in vivo
[24] = AUC in Sprague-Dawley rat at 25 mg/kg, po measured upto 25 hrs by LCMS analysis; format: ADME, organism-based; parameters: route oral, dose 25 mg/kg, time <=25; details: in vivo
[25] = Cmax in Sprague-Dawley rat at 25 mg/kg, po measured upto 25 hrs by LCMS analysis; format: ADME, organism-based; parameters: route oral, dose 25 mg/kg, time <=25; details: in vivo
[26] = species: Homo sapiens; assay: Selectivity index, ratio of IC50 for sodium channel (unknown origin) expressed in HEK cells assessed as reduction in peak sodium current to IC50 for sodium channel (unknown origin) expressed in HEK cells assessed as reduction in late inward sodium current; format: cell-based
[27] = Chemical stability in pH 7.4 phosphate buffer assessed as half life at 100 uM by RP-HPLC analysis; format: physicochemical
[28] = Chemical stability in pH 3 phosphate buffer assessed as half life at 100 uM by RP-HPLC analysis; format: physicochemical
[29] = Metabolic stability in human liver S9 fraction assessed as half life at 50 uM measured upto 60 mins by HPLC method; format: ADME, subcellular; procedure, shortened: as §1
[30] = Metabolic stability in human liver microsomes assessed as half life at 50 uM measured upto 60 mins by HPLC method; format: ADME, Microsome; procedure, shortened: as §1
[31] = Toxicity in BALB/c mouse assessed as behavioral effects at 100 mg/kg, ip monitored for 30 mins; format: organism-based; details: in vivo, 0.5 h
Procedure, shortened: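 Adult male BALB/c mice, four per compound, 100 mg/kg i.p.; behaviour (lethargy, immobilization, seizures, shaking) observed for 30 min; lethality recorded at 24 h.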

[32] = system: Heart; assay: Antiarrhythmic activity in H2O2-perfused Sprague-Dawley rat heart assessed as resolution of arrhythmias to normal sinus rhythm at 10 uM after 30 to 40 mins; format: functional, tissue-based; details: time 30-40 min
Procedure, shortened: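 Perfused ex vivo hearts from aged rats; continuous perfusion of H2O2 (0.1 mM) induces EADs and ectopic beats progressing to VT/VF; test compound perfused at 10 μM with H2O2 still present; rhythm followed for conversion to sinus rhythm.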

[33] = molecular target: Cytochrome P450 3A5 (Homo sapiens, UniProt P20815); assay: Drug metabolism assessed as human CYP3A5-mediated metabolism per ug protein; format: ADME; details: recombinant enzyme
Sequence of Cytochrome P450 3A5 (P20815 whole entry): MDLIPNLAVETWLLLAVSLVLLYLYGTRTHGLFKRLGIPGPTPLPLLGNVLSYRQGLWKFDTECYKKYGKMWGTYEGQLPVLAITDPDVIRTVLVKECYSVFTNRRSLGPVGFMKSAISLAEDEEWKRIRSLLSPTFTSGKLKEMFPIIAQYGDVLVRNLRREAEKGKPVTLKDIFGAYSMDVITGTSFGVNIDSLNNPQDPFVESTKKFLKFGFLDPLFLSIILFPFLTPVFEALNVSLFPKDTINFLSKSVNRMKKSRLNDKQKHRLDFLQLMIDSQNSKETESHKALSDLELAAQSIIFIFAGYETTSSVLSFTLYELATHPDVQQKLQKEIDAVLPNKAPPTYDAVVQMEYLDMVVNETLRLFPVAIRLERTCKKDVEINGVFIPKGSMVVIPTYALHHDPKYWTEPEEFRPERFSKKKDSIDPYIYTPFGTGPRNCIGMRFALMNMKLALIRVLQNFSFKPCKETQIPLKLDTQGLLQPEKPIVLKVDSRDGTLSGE

[34] = Antiarrhythmic activity in hiPSC-CMs assessed as prolongation of action potential; parameters: species or system Homo sapiens, iPSC-CM; details: ipsc-cm
[35] = molecular target: Cytochrome P450 3A4 (Homo sapiens, UniProt P08684); assay: Drug metabolism assessed as human CYP3A4-mediated metabolism per ug protein; format: ADME; details: recombinant enzyme
Sequence of Cytochrome P450 3A4 (P08684 whole entry): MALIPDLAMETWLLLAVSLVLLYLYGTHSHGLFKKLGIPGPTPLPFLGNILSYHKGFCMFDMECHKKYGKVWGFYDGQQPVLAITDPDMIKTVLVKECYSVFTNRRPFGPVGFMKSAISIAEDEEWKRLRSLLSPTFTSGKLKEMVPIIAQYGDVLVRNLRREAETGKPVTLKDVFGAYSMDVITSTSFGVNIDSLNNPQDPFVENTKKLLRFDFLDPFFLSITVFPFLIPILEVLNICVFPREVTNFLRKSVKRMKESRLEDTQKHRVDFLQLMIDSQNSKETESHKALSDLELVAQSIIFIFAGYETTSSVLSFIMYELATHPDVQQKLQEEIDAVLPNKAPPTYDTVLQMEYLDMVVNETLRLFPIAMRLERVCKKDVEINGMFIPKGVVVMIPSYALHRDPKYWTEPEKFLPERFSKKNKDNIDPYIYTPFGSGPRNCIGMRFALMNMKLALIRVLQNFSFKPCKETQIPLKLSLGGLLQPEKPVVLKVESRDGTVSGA

[36] = species: Homo sapiens; assay: Selectivity index, ratio of IC50 for potassium channel (unknown origin) expressed in CHO cells assessed as reduction in potassium current to IC50 for sodium channel (unknown origin) expressed in HEK cells assessed as reduction in late inward sodium current
[37] = molecular target: Cytochrome P450 2D6 (Homo sapiens, UniProt P10635); assay: Drug metabolism assessed as human CYP2D6-mediated metabolism per ug protein; format: ADME; details: recombinant enzyme
Sequence of Cytochrome P450 2D6 (P10635 whole entry): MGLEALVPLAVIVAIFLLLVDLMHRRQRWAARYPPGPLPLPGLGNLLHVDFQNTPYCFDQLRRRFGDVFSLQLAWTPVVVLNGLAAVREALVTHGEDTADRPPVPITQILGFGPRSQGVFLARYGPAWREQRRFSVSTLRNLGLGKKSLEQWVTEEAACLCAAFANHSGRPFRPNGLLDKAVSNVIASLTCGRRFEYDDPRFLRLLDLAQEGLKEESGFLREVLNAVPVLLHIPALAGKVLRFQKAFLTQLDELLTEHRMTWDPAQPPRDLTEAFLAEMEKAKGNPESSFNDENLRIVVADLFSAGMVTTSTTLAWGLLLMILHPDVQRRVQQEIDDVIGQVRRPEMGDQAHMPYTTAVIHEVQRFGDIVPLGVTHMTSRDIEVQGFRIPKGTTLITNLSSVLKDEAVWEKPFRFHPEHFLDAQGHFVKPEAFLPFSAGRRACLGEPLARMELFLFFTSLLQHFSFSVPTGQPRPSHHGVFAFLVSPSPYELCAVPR

Compound: Cc1ccc(C)c(OCC(N)C2CC2)c1.Cl (centres undefined)
Activity [1]: 66 µM | Ratio IC50 [2]: 1.9 | fold change (FC) [3]: 1.11 | Activity [4]: 200 µM | Activity [5]: 200 µM | fold change (FC) [6]: 1.686 | IC50 [7]: 162 µM | EC50 [8]: 0.022 µM | IC50 [9]: 98 µM | Activity [10]: 66 µM | IC50 [11]: 51.8 µM

Compound: Cl.N[C@H](COc1ccccc1C(F)(F)F)c1ccccc1
AUC [12]: 407 ng·h/mL | LD50 [13]: > 200 mg/kg | t1/2 [14]: 6.5 h | bioavailability [15]: 42% | Activity [16]: Toxic | Activity [17]: Toxic | Tmax [18]: 1.5 h | Cmax [19]: 219 ng/mL | Tmax [20]: 0.17 h | remaining at 1 h, 50 µM [21]: > 95% | remaining at 1 h, 50 µM [22]: > 95% | t1/2 [23]: 3.8 h | AUC [24]: 1008 ng·h/mL | Cmax [25]: 226 ng/mL

Compound: COCCNC(COc1cccc(C)c1C)c1ccccc1.Cl (racemic)
Activity [1]: Not Active | fold change (FC) [3]: 1.508 | Activity [4]: Not Active | Ratio IC50 [26]: 34.5 | Activity [5]: 200 µM | Activity [6]: Not Active | IC50 [7]: 25.8 µM | EC50 [8]: 5.73 µM | IC50 [9]: 27.6 µM | Activity [10]: 133 µM | half-life at 100 µM [27]: > 720 h | IC50 [11]: 0.747 µM | half-life at 100 µM [28]: > 720 h

Compound: Cc1cc(C)cc(OC[C@H](N)c2ccccc2)c1.Cl
LD50 [13]: > 200 mg/kg | Activity [31]: Non-Toxic | half-life at 50 µM [29]: 16.9 h | half-life at 50 µM [30]: 6.77 h

Compound: Cc1cc(C)cc(OC[C@@H](N)c2ccccc2)c1.Cl
LD50 [13]: > 200 mg/kg | Activity [16]: Toxic | Activity [17]: Toxic | remaining at 1 h, 50 µM [21]: > 95% | remaining at 1 h, 50 µM [22]: > 95%

Compound: Cl.N[C@@H](COc1ccccc1C(F)(F)F)c1ccccc1
AUC [12]: 280 ng·h/mL | LD50 [13]: > 200 mg/kg | t1/2 [14]: 5.3 h | bioavailability [15]: 100% | Tmax [18]: 1.5 h | Cmax [19]: 249 ng/mL | Tmax [20]: 0.18 h | Activity [31]: Non-Toxic | remaining at 1 h, 50 µM [21]: > 95% | remaining at 1 h, 50 µM [22]: > 95% | t1/2 [23]: 1.2 h | AUC [24]: 1556 ng·h/mL | Activity [32]: Active | Cmax [25]: 258 ng/mL

More lines, main results first:

half-life at 50 µM [29]: 6.8 h | half-life at 50 µM [30]: 6.08 h
Compound: Cc1ccccc1OC[C@H](N)c1ccccc1.Cl

AUC [12]: 544 ng·h/mL | Drug metabolism [33]: 42.6 pmol/min | t1/2 [14]: 6.5 h | bioavailability [15]: 38% | Tmax [18]: 1.5 h | Cmax [19]: 250 ng/mL | Drug metabolism [35]: 15.4 pmol/min | Tmax [20]: 0.17 h | IC50 [7]: 41.1 µM | IC50 [9]: 37.5 µM | t1/2 [23]: 3.2 h | AUC [24]: 1008 ng·h/mL | half-life at 100 µM [27]: > 720 h | IC50 [11]: 1.04 µM | half-life at 100 µM [28]: > 360 h | Drug metabolism [37]: 43.6 pmol/min | Cmax [25]: 226 ng/mL
Compound: Cl.NC(COc1ccccc1C(F)(F)F)c1ccccc1 (racemic)
Activity [1]: Not Active | fold change (FC) [3]: 1.783 | Activity [4]: 66 µM | EC50 [34]: Not Active | Activity [5]: 66 µM | EC50 [8]: < 0.8 µM | Ratio IC50 [36]: 36.1 | Activity [10]: 22 µM

IC50 [7]: 20 µM | IC50 [9]: 7.16 µM | IC50 [11]: 1.03 µM
Compound: Cl.NC(COc1cc(C(F)(F)F)cc(C(F)(F)F)c1)c1ccccc1 (centres undefined)
Activity [1]: Not Active | fold change (FC) [3]: 1.208 | Activity [4]: 133 µM | EC50 [34]: Not Active | Ratio IC50 [26]: 19.4 | Activity [5]: 66 µM | EC50 [8]: 23.1 µM | Activity [10]: 22 µM

Reference: ChEMBL document CHEMBL4808187, “Antiarrhythmic Hit to Lead Refinement in a Dish Using Patient-Derived iPSC Cardiomyocytes” (J Med Chem, 2021)
